Most compounds without a hit are left out; they make up all but 1% or so of the library.
UPR XBP1 act = activators of adaptive XBP1 UPR arm, primary screen, cell-based, CHO-XBP1 luciferase reporter, luminescence, uHTS | IRE1-XBP1 UPR activation; percent of tunicamycin response, DMSO as zero | activation, % at 20 µM | actives 0.33% (n = 330,000) | AID 463104, 2010;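 active = versus positive control, 20 µM dose yields 30% or more activation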
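Material – CHO cell line with stable XBP1 luciferase reporter · Buffer or medium – F12 plus 10% FBS · Compound – single point, 20 µM final compound, 1% DMSO · Schedule – 16-18 h cell attachment at 37 °C, then 6 h compound exposure · Signal – Steady-Glo luminescence read · Benchmarks – high control tunicamycin 10 µg/mL final, low control DMSO vehicle only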
Beta2AR agonist = beta2AR agonists driving receptor internalization, primary screen, cell-based, FAP fluorogen, flow cytometry; actives 0.43% (n = 340,000); Beta-2 adrenergic receptor (Homo sapiens), P07550; response, % (test concentration not listed); AID 504454, 2011; Am2.2-beta2AR cells;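 active = response above a set limit, near 3 SD of response in nonfluorescent compounds, cut at about 42% in these data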
Target sequence (P07550 whole entry, looked up): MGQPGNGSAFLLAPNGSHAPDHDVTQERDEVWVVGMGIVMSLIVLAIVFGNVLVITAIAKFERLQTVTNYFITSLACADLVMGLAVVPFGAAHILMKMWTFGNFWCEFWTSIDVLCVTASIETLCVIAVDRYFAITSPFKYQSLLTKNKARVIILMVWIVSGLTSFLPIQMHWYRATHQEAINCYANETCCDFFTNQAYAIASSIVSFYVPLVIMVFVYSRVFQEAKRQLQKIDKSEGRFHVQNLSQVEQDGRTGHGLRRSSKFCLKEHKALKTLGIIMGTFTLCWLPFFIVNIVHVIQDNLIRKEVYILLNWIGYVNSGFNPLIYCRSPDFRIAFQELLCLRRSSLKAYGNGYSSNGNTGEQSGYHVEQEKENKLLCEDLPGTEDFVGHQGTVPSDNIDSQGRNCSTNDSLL
T cell HTS = modulators of CD8 T cell-vesicle binding, primary screen, mouse 2C CD8+ T cells, flow cytometry | 2C CD8+ T cell-vesicle binding; active compounds read low | response (vesicle binding), % at 7 µM | actives 0.068% (n = 330,000);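 active = response, share of CD8 T cells binding vesicles, and their 90th percentile fluorescence all below set limits, cut at about 80% in these data, passing the limit was not always enough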;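 also: values below 100% mean blocked vesicle binding to the CD8+ T cells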
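Read-out – percent CD8+ FL2 mean versus row control · System – murine 2C transgenic CD8+ T lymphocytes · Times – 1.5 h cell–vesicle binding at 37 °C, then 20 min icy labelling · Control set – naked vesicles low, QL9 vesicles with vehicle high · Detection – cytometric PE anti-B7-1 and Alexa647 anti-CD8 signals after 1% paraformaldehyde fixation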
UPR CHOP act = activators of apoptotic CHOP UPR arm, primary screen, cell-based, CHO-CHOP luciferase reporter, luminescence, uHTS | UPR activation; percent of tunicamycin response over DMSO baseline | activation, % at 10 µM | actives 0.34% (n = 330,000) | AID 449763, 2010;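 active = at 10 µM dose, activation of 40% or more, normalized to positive control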
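Dosing – one dose, 10 µM in 0.5% DMSO · System – CHO-CHOP cells, stable luciferase reporter of PERK-eIF2a-CHOP signalling · Input – 500 cells/well · Control set – tunicamycin 10 µg/mL final as positive, DMSO-only wells as negative · Timing – 6 h compound treatment, 37 °C · Measure – % activation vs tunicamycin · Technique – luminescence read with Steady-Glo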
UPR XBP1 confirm = IRE1-XBP1 UPR arm activators, confirmation, cell-based, CHO-XBP1 luciferase reporter, luminescence, single concentration | shares compounds with UPR XBP1 act | activation, % at 20 µM | actives 63% (n = 1,000) | AID 485299, 2010;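 active = reporter signal at least 30% of the positive control's activation in two or more of four replicate wells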
Hits are given with their value; i = inactive; nt = not tested or not shown.

SMILES	UPR XBP1 act	Beta2AR agonist	T cell HTS	UPR CHOP act	UPR XBP1 confirm
CCN1CC2=C(OC(N)=C(C#N)C2c2ccccc2)/C(=C\c2ccccc2)C1 (stereo unspecified)	i	i	i	i	nt
CCOc1ccccc1NC(=O)Nc1ccc2c(c1)CCC2	i	i	i	i	nt
CC1(c2ccccc2)CC(C)(C)N(C(N)=O)c2ccccc21 (stereo unspecified)	i	i	i	i	nt
O=C(CN1C(=O)/C(=C/c2ccc(Cl)cc2)SC1=S)NC1C=CS(=O)(=O)C1 (stereo unspecified)	44	i	i	i	i
O=C(COC(=O)/C=C/c1ccccc1)NC1CCCC1	i	i	i	i	nt
COc1ccc(OC)c2sc(NC(=O)c3ccc(Cl)s3)nc12	97	i	i	i	i
COc1ccc(-c2[nH]c(-c3ccc(Cl)cc3)nc2SCC(=O)Nc2nccs2)cc1	46	i	i	i	i
O=C(Cn1c(=O)n(-c2ccccc2)c(=O)c2oc3ccccc3c21)Nc1ccccc1	i	i	i	i	nt
Cc1ccc2c(c1)c(N=NC(N)=S)c(O)n2Cc1ccccc1	33	i	i	i	41
CCC(=O)Nc1ccc(NC(=O)CSc2nc3cc4c(cc3cc2C)CCC4)cc1	50	i	i	i	40
COc1ccc(-c2nn(-c3ccccc3)cc2/C=N/N2C(=O)CSC2=S)cc1	39	i	i	i	27
Cc1cc(C(=O)N/N=C/c2ccc(-c3cccc(Cl)c3Cl)o2)n[nH]1	i	i	i	i	nt
O=c1cc(-c2ccccc2Cl)oc2cc(O)cc(O)c12	i	i	i	i	nt
O=[N+]([O-])c1cccc(/C=C/c2nc(C=Nc3ccccc3)c(O)o2)c1	36	i	i	i	i
Cn1cc(CNC(=O)C2CCC(=O)N(Cc3ccc(Cl)cc3)C2)cn1 (stereo unspecified)	i	i	i	i	nt
CC(C)(C)c1cc(-c2nc(N)nc(N)n2)c(O)c(C(C)(C)C)c1	58	i	i	i	30
Cc1ccsc1/C=N/NC(=O)c1cccc(S(=O)(=O)Nc2ccccc2Cl)c1	i	i	i	i	nt
CCOc1cc(/C=C2/C(=N)N3C(=NC2=O)SN=C3S(C)(=O)=O)ccc1OC(=O)c1ccco1	i	i	i	i	nt
COc1ccc(OCC(=O)Nc2ccc(S(=O)(=O)N3CCOCC3)cc2)cc1	i	i	i	i	nt
Cc1ccccc1NC(=O)CSc1nc2cc3c(cc2cc1C)CCC3	i	i	i	i	nt
O=C(Nc1ccc(O)c2c(=O)cc(-c3cccc(Cl)c3)oc12)c1cccc(Cl)c1	73	i	i	i	70
C/C(=N/Nc1cc(-c2ccccc2)nc(-c2ccccc2)n1)c1ccc(O)cc1	68	i	i	i	57
O=[N+]([O-])c1ccc(-c2ccc(/C=N/Nc3nc(NCc4ccccc4)nc(N4CCOCC4)n3)o2)cc1	47	i	i	i	i
FC(F)(F)c1nc2ccccc2n2c(-c3ccc(Cl)cc3)nnc12	47	i	i	i	54
Cc1cc2c(=Cc3ccc(N(C)C)cc3)c3ccccc3n2[n+]1C	nt	i	nt	nt	nt
SMILES	UPR XBP1 act	Beta2AR agonist	T cell HTS	UPR CHOP act	UPR XBP1 confirm
CCCOCc1ccc(O)c2ncccc12	i	i	i	i	nt
COc1ccc(-c2cc(=Nc3c(C)n(C)n(-c4ccccc4)c3=O)c3ccccc3o2)cc1	i	i	i	i	nt
C/C(Cl)=C\Cn1c(O)c(N=NC(N)=S)c2cc(Br)ccc21	84	i	i	i	120
CCC(C)n1c(NC(=O)c2ccccc2)c(C#N)c2nc3ccccc3nc21 (stereo unspecified)	63	i	i	i	i
Cc1ccc2c(C)c(C(=O)N3CCN(C4CCS(=O)(=O)C4)CC3)oc2c1C (stereo unspecified)	i	i	i	i	nt
COc1cc(/C=N/NC(=O)NC23CC4CC(CC(C4)C2)C3)ccc1OCC(N)=O	38	i	i	i	i
Nc1nc(-c2cc(O)ccc2[N+](=O)[O-])cc(-c2ccccc2)c1[N+](=O)[O-]	311	i	i	i	214
CC(Sc1nnc(N)s1)C(=O)NC1CCCCC1C (stereo unspecified)	i	i	i	i	nt
Cc1nn(C)c(C)c1NC(=O)CSc1nc(Cc2ccccc2)nc2c1cnn2-c1ccccc1	i	i	i	i	nt
CCOC(=O)C1=C(C)N(c2ccc(C)c(C)c2)C(=O)/C1=C\c1ccco1	i	i	i	i	nt
COc1ccc(-c2cc(C(F)(F)F)nc(SCC(=O)Nc3ccc4c(c3)OCO4)n2)cc1	55	i	i	i	i
COCCCNCC1C(Oc2ccc(Cl)cc2)C(=O)N1c1ccccc1C (stereo unspecified)	36	i	i	i	i
CCOC(=O)c1[nH]c(C)c(C(=O)OCC(=O)Nc2sc3c(c2C#N)CCCCC3)c1C	63	i	i	i	i
COCc1cc(C)nc(SCC(=O)Oc2ccccc2)c1C#N	i	i	i	i	nt
COc1ccc(Cc2ccccc2C(=O)O)cc1	nt	i	nt	nt	nt
Cc1cc(NC(=O)c2cc(-c3ccncc3)nc3c(C)cccc23)no1	153	i	i	i	184
CCOC(=O)c1c(NC(=O)c2cc3n(n2)C(C(F)(F)F)CC(c2cccs2)N3)sc(C)c1C (stereo unspecified)	33	i	i	i	206
CN(NC1CC(=O)N(c2ccccc2)C1=O)c1ccccc1 (stereo unspecified)	nt	i	i	nt	nt
Clc1ccc(CN2CCN(c3ncccn3)CC2)cc1Cl	i	i	i	i	nt
CCN(CC)CCn1c(SCC(=O)Nc2ccc(F)cc2)nc2c(sc3ccccc32)c1=O	166	nt	i	i	228
CC1CC(C)CN(CCCNC(=O)c2ccc3c(c2)NC(=O)CS3)C1 (stereo unspecified)	i	i	i	i	nt
COc1nc(N/N=C/c2ccc(-c3ccccc3[N+](=O)[O-])o2)nc(N2CCOCC2)n1	i	i	i	i	nt
COC(=O)C1=C(C)NC(=O)/C1=C\c1cc(C)n(-c2ccc(F)cc2)c1C	i	i	i	i	nt
